According to ChEMBL document CHEMBL4229344 (Eur J Med Chem, 2018):
Active and inactive are the calls of the source. The rule behind the calls is not given here.

Key:
[1] = target: Activin receptor type-1-like (Homo sapiens) (UniProt P37023); assay: Binding affinity to wild-type human ACVRL1 (L164 to Q503 residues) expressed in bacterial expression system assessed as residual binding level at 1 uM by Kinomescan method relative to control
Method in brief: (§1)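 Single-concentration (1 μM) competition-binding screen run by KINOMEscan against a panel of 468 purified kinases and mutants. The read-out is the relative binding activity of the test compound to each kinase.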

[2] = target: Ankyrin repeat and protein kinase domain-containing protein 1 (Homo sapiens) (UniProt Q8NFD2); assay: Binding affinity to wild-type human partial length ANKK1 (M1 to A305 residues) expressed in mammalian expression system assessed as residual binding level at 1 uM by Kinomescan method relative to control
Method in brief: (§2)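 Single-concentration KINOMEscan (DiscoverX) binding screen at 1 μM against a panel of 468 purified kinases and mutants. The read-out is binding relative to control.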

[3] = target: Tyrosine-protein kinase BTK (Homo sapiens) (UniProt Q06187); assay: Binding affinity to wild-type human full length BTK (M1 to S659 residues) expressed in mammalian expression system assessed as residual binding level at 1 uM by Kinomescan method relative to control; method in brief: as §1
[4] = target: Macrophage colony-stimulating factor 1 receptor (Homo sapiens) (UniProt P07333); assay: Binding affinity to wild-type human partial length CSF1R (I564 to S939 residues) expressed in bacterial expression system assessed as residual binding level at 1 uM by Kinomescan method relative to control
[5] = target: Epidermal growth factor receptor (Homo sapiens) (UniProt P00533); assay: Binding affinity to human partial length EGFR L747-T751del/Sins mutant expressed in bacterial expression system assessed as residual binding level at 1 uM by Kinomescan method relative to control
Method in brief: (§3)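 Kinome-wide single-concentration binding screen (KINOMEscan) at 1 μM against a panel of 468 purified kinases and mutants. Read-out is relative binding of each kinase compared with control. Selectivity across the panel was summarised as an S(10) score.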

[6] = target: Ephrin type-A receptor 2 (Homo sapiens) (UniProt P29317); assay: Binding affinity to wild-type human partial length EPHA2 (T593 to V891 residues) expressed in bacterial expression system assessed as residual binding level at 1 uM by Kinomescan method relative to control
[7] = target: Tyrosine-protein kinase JAK1 (Homo sapiens) (UniProt P23458); assay: Binding affinity to wild-type human partial length JAK1 JH2 pseudokinase domain (R537 to D855 residues) expressed in mammalian expression system assessed as residual binding level at 1 uM by Kinomescan method relative to control
[8] = target: Serine/threonine-protein kinase LATS1 (Homo sapiens) (UniProt O95835); assay: Binding affinity to wild-type human partial length LATS1 (Q678 to V1130 residues) expressed in bacterial expression system assessed as residual binding level at 1 uM by Kinomescan method relative to control
[9] = target: MAP kinase-activated protein kinase 5 (Homo sapiens) (UniProt Q8IW41); assay: Binding affinity to wild-type human partial length MAPKAPK5 (M1 to D322 residues) expressed in mammalian expression system assessed as residual binding level at 1 uM by Kinomescan method relative to control
[10] = target: Myosin-IIIa (Homo sapiens) (UniProt Q8NEV4); assay: Binding affinity to wild-type human partial length MYO3A (M1 to K338 residues) expressed in bacterial expression system assessed as residual binding level at 1 uM by Kinomescan method relative to control
Method in brief: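 Kinome-wide competition binding screen against a panel of 468 purified kinases/mutants, with the test compound at a single concentration of 1 μM. Read-out is the relative binding activity of each kinase in the presence of compound.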

[11] = target: Phosphatidylinositol 3-kinase C2 domain-containing subunit gamma (Homo sapiens) (UniProt O75747); assay: Binding affinity to wild-type human partial length PIK3C2G (M1 to I1446 residues) expressed in mammalian expression system assessed as residual binding level at 1 uM by Kinomescan method relative to control
[12] = system: Proto-oncogene tyrosine-protein kinase receptor Ret (Homo sapiens), P07949 [M918T]; assay: Binding affinity to human partial length RET M918T mutant (E713 to D1014 residues) expressed in bacterial expression system assessed as residual binding level at 1 uM by Kinomescan method relative to control; method in brief: as §3
[13] = target: Tyrosine-protein kinase Srms (Homo sapiens) (UniProt Q9H3Y6); assay: Binding affinity to wild-type human partial length SRMS (L208 to P488 residues) expressed in mammalian expression system assessed as residual binding level at 1 uM by Kinomescan method relative to control
[14] = target: Dual specificity testis-specific protein kinase 1 (Homo sapiens) (UniProt Q15569); assay: Binding affinity to wild-type human full length TESK1 (R37 to S626 residues) expressed in bacterial expression system assessed as residual binding level at 1 uM by Kinomescan method relative to control; method in brief: as §2
[15] = target: Serine/threonine-protein kinase TNNI3K (Homo sapiens) (UniProt Q59H18); assay: Binding affinity to wild-type human full length TNNI3K (M1 to S835 residues) expressed in bacterial expression system assessed as residual binding level at 1 uM by Kinomescan method relative to control; method in brief: as §2
[16] = target: Platelet-derived growth factor receptor beta (Homo sapiens, UniProt P09619); assay: Inhibition of TEL-fused PDGFRbeta (unknown origin) expressed in mouse BA/F3 cells assessed as growth inhibition after 72 hrs by CellTiter-Glo or CCK-8 assay; assay type: cell-based
Method in brief: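 Parental BaF3 or IL-3-independent TEL-kinase BaF3 lines, made by retroviral infection and puromycin selection, grown in RPMI 1640 with 10% FBS. Cells seeded at 1–3 × 10^4 cells/mL with serial compound concentrations for 72 h. Viability read by CellTiter-Glo luminescence or CCK-8 absorbance at 450/655 nm and normalised to DMSO. GI50 obtained by triplicate testing with linear regression. Selectivity is the ratio of the two GI50 values.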

[17] = target: Platelet-derived growth factor receptor alpha (Homo sapiens, UniProt P16234); assay: Inhibition of PDGF-induced PDGFRalpha autophosphorylation at Y754 residue in human NCI-H1703 cells after 2 hrs in presence of PDGF-AA by Western blot analysis; assay type: cell-based
[18] = system: EOL1; assay: Induction of apoptosis in human EOL-1 cells assessed as cleaved PARP expression level at 3 to 100 nM after 24 hrs by Western blot analysis; assay type: functional, cell-based
Method in brief: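 Cells exposed to compound or DMSO for the stated periods, then lysed and immunoblotted for PARP and caspase-3 cleavage, with β-actin as loading control. NCI-H1703 stimulation used PDGF AA at 100 ng/mL.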

[19] = system: EOL1; assay: Antitumor activity against human EOL-1 cells xenografted in nu/nu mouse assessed as tumor growth inhibition at 25 to 100 mg/kg/day, ip; assay type: functional, organism-based
Method in brief: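 Female nu/nu mice, six weeks old; 5 million EOL-1 cells in PBS mixed 1:1 with Matrigel, injected subcutaneously in the right flank. Dosing began once tumors reached 200–400 mm3, with randomization into groups of 6. Daily IP dosing at 25.0, 50.0 or 100 mg/kg/d in 0.5% methocellulose/0.4% Tween80 in water, or vehicle alone, for 14 days. Tumor volume = (W2×L)/2, measured daily. Final tumor weights were also recorded.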

Chain of Ephrin type-A receptor 2 (Homo sapiens) (P29317 whole entry, the tested form may be a part): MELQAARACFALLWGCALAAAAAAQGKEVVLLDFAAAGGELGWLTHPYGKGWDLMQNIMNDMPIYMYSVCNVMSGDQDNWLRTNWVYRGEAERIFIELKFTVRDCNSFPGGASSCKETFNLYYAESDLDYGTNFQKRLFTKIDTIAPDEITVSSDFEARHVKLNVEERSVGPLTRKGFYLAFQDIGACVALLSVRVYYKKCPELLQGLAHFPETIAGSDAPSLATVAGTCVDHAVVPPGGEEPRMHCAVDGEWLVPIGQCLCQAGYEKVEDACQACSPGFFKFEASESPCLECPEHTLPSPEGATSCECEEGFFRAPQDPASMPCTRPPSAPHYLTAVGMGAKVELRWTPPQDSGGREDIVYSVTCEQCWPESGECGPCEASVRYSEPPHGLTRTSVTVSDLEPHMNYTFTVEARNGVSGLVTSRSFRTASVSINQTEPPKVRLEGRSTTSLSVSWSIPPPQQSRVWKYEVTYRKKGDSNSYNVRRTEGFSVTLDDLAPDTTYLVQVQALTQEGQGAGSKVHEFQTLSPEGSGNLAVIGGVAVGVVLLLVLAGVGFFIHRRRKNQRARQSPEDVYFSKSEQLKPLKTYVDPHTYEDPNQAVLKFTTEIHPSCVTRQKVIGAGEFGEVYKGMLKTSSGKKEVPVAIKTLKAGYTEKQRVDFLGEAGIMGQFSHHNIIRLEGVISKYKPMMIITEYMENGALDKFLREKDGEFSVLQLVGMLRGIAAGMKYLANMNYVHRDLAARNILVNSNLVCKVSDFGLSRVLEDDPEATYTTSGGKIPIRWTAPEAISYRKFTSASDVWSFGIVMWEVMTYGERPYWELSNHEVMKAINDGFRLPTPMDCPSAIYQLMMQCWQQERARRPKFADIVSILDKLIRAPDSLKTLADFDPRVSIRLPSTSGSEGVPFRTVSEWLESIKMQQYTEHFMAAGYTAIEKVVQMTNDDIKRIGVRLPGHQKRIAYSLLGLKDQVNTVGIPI
Chain of Serine/threonine-protein kinase LATS1 (Homo sapiens) (O95835 whole entry, the tested form may be a part): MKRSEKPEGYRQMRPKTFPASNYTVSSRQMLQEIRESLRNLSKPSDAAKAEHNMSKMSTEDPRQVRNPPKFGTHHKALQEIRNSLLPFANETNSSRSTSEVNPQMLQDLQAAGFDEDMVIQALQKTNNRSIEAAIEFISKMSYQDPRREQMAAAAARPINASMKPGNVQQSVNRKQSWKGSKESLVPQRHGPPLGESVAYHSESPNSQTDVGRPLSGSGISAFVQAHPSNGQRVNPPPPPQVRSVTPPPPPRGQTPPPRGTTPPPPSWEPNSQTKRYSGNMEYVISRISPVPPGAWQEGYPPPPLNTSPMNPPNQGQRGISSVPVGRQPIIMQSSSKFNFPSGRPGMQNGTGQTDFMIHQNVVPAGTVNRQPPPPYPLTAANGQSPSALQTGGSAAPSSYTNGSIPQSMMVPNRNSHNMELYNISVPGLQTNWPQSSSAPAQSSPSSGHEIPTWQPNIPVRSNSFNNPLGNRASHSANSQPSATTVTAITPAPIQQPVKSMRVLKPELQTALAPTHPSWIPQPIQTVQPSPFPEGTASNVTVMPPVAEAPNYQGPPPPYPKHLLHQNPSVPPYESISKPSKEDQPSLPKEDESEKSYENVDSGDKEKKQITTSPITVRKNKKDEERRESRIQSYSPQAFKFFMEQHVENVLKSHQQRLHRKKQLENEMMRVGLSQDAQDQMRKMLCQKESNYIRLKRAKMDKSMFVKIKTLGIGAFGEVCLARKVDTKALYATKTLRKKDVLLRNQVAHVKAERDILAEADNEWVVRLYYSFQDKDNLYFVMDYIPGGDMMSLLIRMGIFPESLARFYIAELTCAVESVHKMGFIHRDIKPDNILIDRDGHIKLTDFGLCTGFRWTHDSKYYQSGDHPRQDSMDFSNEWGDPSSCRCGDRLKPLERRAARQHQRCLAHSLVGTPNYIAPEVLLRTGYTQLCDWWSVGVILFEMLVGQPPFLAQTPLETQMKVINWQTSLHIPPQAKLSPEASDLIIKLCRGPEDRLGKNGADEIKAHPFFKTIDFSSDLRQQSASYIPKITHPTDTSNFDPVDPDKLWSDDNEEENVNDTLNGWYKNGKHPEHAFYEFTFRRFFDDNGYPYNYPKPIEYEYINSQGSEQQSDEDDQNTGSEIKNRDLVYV
Chain of Activin receptor type-1-like (Homo sapiens) (P37023 whole entry, the tested form may be a part): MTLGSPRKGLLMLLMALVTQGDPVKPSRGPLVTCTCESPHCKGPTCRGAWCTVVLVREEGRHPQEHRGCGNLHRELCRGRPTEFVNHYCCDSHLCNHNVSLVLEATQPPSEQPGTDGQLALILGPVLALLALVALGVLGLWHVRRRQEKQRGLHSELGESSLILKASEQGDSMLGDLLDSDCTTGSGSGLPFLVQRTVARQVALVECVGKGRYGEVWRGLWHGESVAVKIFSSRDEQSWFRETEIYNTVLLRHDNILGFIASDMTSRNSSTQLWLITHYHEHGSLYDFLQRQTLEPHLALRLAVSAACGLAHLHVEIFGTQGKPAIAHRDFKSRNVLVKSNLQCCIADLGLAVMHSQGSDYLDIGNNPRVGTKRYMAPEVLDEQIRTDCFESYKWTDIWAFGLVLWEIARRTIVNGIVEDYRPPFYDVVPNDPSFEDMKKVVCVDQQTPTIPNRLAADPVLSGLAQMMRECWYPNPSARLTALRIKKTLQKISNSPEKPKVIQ
Chain of Tyrosine-protein kinase Srms (Homo sapiens) (Q9H3Y6 whole entry, the tested form may be a part): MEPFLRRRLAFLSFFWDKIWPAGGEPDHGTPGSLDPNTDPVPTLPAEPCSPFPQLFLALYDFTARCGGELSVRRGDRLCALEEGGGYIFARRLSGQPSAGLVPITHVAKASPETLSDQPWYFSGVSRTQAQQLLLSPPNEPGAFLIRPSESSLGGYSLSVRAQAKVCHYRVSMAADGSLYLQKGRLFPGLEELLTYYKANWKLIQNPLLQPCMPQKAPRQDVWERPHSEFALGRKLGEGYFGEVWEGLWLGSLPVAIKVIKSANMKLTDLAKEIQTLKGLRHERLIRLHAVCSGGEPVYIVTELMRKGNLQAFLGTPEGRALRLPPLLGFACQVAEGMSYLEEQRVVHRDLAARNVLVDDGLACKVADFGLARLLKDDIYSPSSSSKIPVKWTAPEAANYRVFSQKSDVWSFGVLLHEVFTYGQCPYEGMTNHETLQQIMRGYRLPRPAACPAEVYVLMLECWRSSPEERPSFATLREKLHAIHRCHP
Chain of Macrophage colony-stimulating factor 1 receptor (Homo sapiens) (P07333 whole entry, the tested form may be a part): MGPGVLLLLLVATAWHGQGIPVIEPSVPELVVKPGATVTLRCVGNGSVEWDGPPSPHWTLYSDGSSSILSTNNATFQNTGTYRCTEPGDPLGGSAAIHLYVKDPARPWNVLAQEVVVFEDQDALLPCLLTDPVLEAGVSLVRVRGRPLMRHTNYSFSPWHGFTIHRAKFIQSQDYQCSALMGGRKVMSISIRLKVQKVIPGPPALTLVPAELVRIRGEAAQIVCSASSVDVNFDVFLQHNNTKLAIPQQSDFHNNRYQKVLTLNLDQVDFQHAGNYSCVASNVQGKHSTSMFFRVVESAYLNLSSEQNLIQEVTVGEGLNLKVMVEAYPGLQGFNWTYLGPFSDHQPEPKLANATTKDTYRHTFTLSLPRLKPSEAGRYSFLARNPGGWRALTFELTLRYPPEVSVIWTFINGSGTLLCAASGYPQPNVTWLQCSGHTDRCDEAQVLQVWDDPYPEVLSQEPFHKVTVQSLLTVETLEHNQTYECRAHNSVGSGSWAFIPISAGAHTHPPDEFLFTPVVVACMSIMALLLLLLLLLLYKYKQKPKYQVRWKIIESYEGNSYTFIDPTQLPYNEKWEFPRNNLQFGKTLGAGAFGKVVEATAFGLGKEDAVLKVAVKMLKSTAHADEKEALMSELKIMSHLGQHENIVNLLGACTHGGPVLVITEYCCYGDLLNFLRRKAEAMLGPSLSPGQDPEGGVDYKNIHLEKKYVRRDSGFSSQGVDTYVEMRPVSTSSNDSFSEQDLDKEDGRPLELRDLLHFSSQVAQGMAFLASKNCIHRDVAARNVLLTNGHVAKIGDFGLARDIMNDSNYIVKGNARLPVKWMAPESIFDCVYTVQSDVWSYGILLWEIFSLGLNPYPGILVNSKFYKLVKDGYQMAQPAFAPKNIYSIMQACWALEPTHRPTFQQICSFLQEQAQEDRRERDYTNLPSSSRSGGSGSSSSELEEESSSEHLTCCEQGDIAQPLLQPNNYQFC
Chain of Serine/threonine-protein kinase TNNI3K (Homo sapiens) (Q59H18 whole entry, the tested form may be a part): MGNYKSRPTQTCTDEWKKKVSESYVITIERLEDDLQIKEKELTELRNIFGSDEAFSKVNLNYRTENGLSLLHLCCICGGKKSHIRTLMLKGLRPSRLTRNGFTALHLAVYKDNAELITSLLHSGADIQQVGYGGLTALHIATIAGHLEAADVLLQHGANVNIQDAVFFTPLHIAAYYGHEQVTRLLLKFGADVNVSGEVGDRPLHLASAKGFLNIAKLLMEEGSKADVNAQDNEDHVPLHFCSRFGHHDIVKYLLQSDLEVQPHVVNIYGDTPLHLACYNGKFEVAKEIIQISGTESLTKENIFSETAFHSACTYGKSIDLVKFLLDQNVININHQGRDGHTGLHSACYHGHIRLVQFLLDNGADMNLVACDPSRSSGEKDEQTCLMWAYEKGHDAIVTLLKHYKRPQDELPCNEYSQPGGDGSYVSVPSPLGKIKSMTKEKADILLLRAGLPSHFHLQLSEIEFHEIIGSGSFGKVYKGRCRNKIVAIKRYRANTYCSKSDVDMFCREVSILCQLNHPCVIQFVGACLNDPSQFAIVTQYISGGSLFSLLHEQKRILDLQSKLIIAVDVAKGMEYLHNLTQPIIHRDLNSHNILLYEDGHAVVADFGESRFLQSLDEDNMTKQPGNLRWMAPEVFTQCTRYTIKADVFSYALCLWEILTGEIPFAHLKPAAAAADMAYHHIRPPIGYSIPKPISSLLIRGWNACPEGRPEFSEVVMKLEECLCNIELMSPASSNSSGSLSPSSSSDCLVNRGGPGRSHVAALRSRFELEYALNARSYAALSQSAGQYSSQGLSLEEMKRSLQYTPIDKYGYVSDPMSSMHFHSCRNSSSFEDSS

## Cc1ccc(NC(=O)c2ccc(CN(CCN(C)C)C(=O)c3cccnc3)cc2)cc1Nc1nccc(-c2cccnc2)n1
[1]
  Activity: 100%
[2]
  Activity: 100%
[3]
  Activity: 100%
[4]
  Activity: 10%
[5]
  Activity: 100%
[6]
  Activity: 100%
[7]
  Activity: 78%
[8]
  Activity: 98%
[9]
  Activity: 100%
[10]
  Activity: 92%
[11]
  Activity: 100%
[12]
  Activity: 85%
[13]
  Activity: 97%
[14]
  Activity: 100%
[15]
  Activity: 100%
[16]
  GI50: 2.9 µM
[17]
  inhibition: Dose-dependent effect
[18]
  Activity: Active
[19]
  TGI: Dose-dependent effect
